Assays:
Candida albicans [1] = assay: Antifungal activity against Candida albicans MY1055 infected in DBA/2 mouse model of disseminated candidiasis assessed as reduction in fungal burden in kidney by measuring log change in colony forming units at 6.25 mg/kg, po bid for 7 days by TOKA; assay type: functional; conditions: time 7 day
How it was run: (§1)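 Murine disseminated candidiasis model (TOKA) in mice challenged with C. albicans MY1055 at 2.44 x 10^4 CFU/mouse. Dosed PO, or IP where stated. Kidneys collected aseptically 7 days after challenge and CFUs/g counted. Change in log CFU/g is relative to sham-treated controls; significance by two-tailed t test. Clearance is the percentage of kidneys below the detection limit.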

[2] = Clearance in rat; assay type: ADME; conditions: in vivo
Aspergillus fumigatus [3] = assay: Antifungal activity against Aspergillus fumigatus MF5668 infected in DBA/2N mouse assessed as mean survival time at 12.5 mg/kg, ip bid administered for 7 days starting from 15 to 30 mins post infection and measured up to 21 days; assay type: functional; conditions: time 7 day
How it was run: (§2)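 DBA/2N mice were challenged IV with A. fumigatus MF5668 at 6.7 x 10^5 CFU/mouse, then dosed IP twice daily for 7 days. Survival was followed over a 21-day model, and mean survival time in days was recorded per dose group. A sham-treated control group was run alongside.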

Aspergillus fumigatus [4] = assay: Antifungal activity against Aspergillus fumigatus MF5668 infected in ip dosed DBA/2N mouse assessed as 50% mouse survival administered bid administered for 7 days starting from 15 to 30 mins post infection and measured up to 21 days; conditions: 168 h
[5] = Oral bioavailability in rat; assay type: ADME, organism-based; conditions: in vivo
How it was run: (§3)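 Oral bioavailability calculated as oral AUC normalized to the IV dose, divided by the IV AUC.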

Candida albicans [6] = assay: Antifungal activity against Candida albicans MY1055 assessed as fungal growth inhibition measured after 24 hrs by liquid microdilution method; assay type: functional
How it was run: (§4)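 Broth microdilution per CLSI protocols in RPMI medium. Read-out is the MIC, the lowest concentration completely inhibiting fungal growth. Run without serum and with added serum.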

[7] = Half life in dog; assay type: ADME, Canis lupus familiaris; conditions: in vivo
[8] = Half life in mouse; assay type: ADME, organism-based; conditions: in vivo
Candida albicans [9] = assay: Antifungal activity against Candida albicans MY1055 infected in DBA/2 mouse model of disseminated candidiasis assessed as reduction in fungal burden in kidney by measuring log change in colony forming units at 25 mg/kg, po bid for 7 days by TOKA; assay type: functional; conditions: time 7 day; how it was run: as §1
[10] = Dose normalized AUC in po rhesus monkey; assay type: ADME, organism-based, Macaca mulatta; conditions: in vivo
Aspergillus fumigatus [11] = assay: Antifungal activity against Aspergillus fumigatus MF5668 infected in DBA/2N mouse assessed as mouse survival at 3.125 mg/kg, ip bid administered for 7 days starting from 15 to 30 mins post infection and measured up to 21 days relative to control; assay type: functional; conditions: 168 h, time 7 day
How it was run: (§5)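 DBA/2N mice were infected IV with A. fumigatus MF5668 (6.7 x 10^5 CFU/mouse) and treated IP bid for 7 days. Percent survival per dose group was scored at the end of the 21-day survival model and compared with the sham-treated control group.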

Candida albicans [12] = assay: Antifungal activity against Candida albicans MY1055 assessed as fungal growth inhibition measured after 24 hrs in presence of 50% mouse serum by liquid microdilution method; assay type: functional; how it was run: as §4
[13] = Clearance in mouse; assay type: ADME, organism-based; conditions: in vivo
Candida albicans [14] = assay: Antifungal activity against Candida albicans MY1055 infected in DBA/2 mouse model of disseminated candidiasis assessed as reduction in fungal burden in kidney by measuring log change in colony forming units at 12.5 mg/kg, po bid for 7 days by TOKA; assay type: functional; conditions: time 7 day; how it was run: as §1
Aspergillus fumigatus [15] = assay: Antifungal activity against Aspergillus fumigatus MF5668 infected in DBA/2N mouse assessed as mean survival time at 6.25 mg/kg, ip bid administered for 7 days starting from 15 to 30 mins post infection and measured up to 21 days; assay type: functional; conditions: time 7 day; how it was run: as §2
[16] = Half life in rat; assay type: ADME; conditions: in vivo
Aspergillus fumigatus [17] = assay: Antifungal activity against Aspergillus fumigatus MF5668 infected in ip dosed DBA/2N mouse assessed as 90% mouse survival administered bid administered for 7 days starting from 15 to 30 mins post infection and measured up to 21 days; assay type: functional; conditions: 168 h, time 7 day
Aspergillus fumigatus [18] = assay: Antifungal activity against Aspergillus fumigatus MF5668 assessed inhibition of fungal growth by measuring morphological changes measured after 24 hrs by microscopy; assay type: functional; conditions: read-out: MEC
How it was run: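 Microdilution per CLSI protocols in RPMI medium. Read-out is the minimum effective concentration (MEC). Run without serum and with 50% human serum.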

Aspergillus fumigatus [19] = assay: Antifungal activity against Aspergillus fumigatus MF5668 infected in DBA/2N mouse assessed as mean survival time at 1.56 mg/kg, ip bid administered for 7 days starting from 15 to 30 mins post infection and measured up to 21 days; assay type: functional; conditions: time 7 day; how it was run: as §2
Candida albicans [20] = assay: Antifungal activity against Candida albicans MY1055 infected in DBA/2 mouse model of disseminated candidiasis assessed as reduction in fungal burden in kidney by measuring log change in colony forming units at 12.5 mg/kg, ip bid for 7 days by TOKA; assay type: functional; conditions: time 7 day; how it was run: as §1
Aspergillus fumigatus [21] = assay: Antifungal activity against Aspergillus fumigatus MF5668 infected in DBA/2N mouse assessed as mean survival time at 3.125 mg/kg, ip bid administered for 7 days starting from 15 to 30 mins post infection and measured up to 21 days; assay type: functional; conditions: time 7 day; how it was run: as §2
[22] = Oral bioavailability in dog; assay type: ADME, organism-based, Canis lupus familiaris; conditions: in vivo; how it was run: as §3
[23] = Dose normalized AUC in po dosed mouse; assay type: ADME, organism-based; conditions: in vivo
Aspergillus fumigatus [24] = assay: Antifungal activity against Aspergillus fumigatus MF5668 infected in DBA/2N mouse assessed as mouse survival at 1.56 mg/kg, ip bid administered for 7 days starting from 15 to 30 mins post infection and measured up to 21 days relative to control; assay type: functional; conditions: 168 h, time 7 day; how it was run: as §5
Aspergillus fumigatus [25] = assay: Antifungal activity against Aspergillus fumigatus MF5668 infected in DBA/2N mouse assessed as mouse survival at 6.25 mg/kg, ip bid administered for 7 days starting from 15 to 30 mins post infection and measured up to 21 days relative to control; assay type: functional; conditions: 168 h, time 7 day; how it was run: as §5
Candida albicans [26] = assay: Antifungal activity against Candida albicans MY1055 infected in ip dosed DBA/2 mouse model of disseminated candidiasis assessed as reduction in fungal burden in kidney administered bid for 7 days by TOKA; assay type: functional; conditions: 168 h, time 7 day; how it was run: as §1
[27] = Oral bioavailability in rhesus monkey; assay type: ADME, organism-based, Macaca mulatta; conditions: in vivo; how it was run: as §3
[28] = Half life in rhesus monkey; assay type: ADME, Macaca mulatta; conditions: in vivo
Aspergillus fumigatus [29] = assay: Antifungal activity against Aspergillus fumigatus MF5668 infected in DBA/2N mouse assessed as mouse survival at 12.5 mg/kg, ip bid administered for 7 days starting from 15 to 30 mins post infection and measured up to 21 days relative to control; assay type: functional; conditions: 168 h, time 7 day; how it was run: as §5
[30] = Inhibition of beta-1,3-glucan synthase in Candida albicans MY1055 microsomal membrane assessed as inhibition of TCA-insoluble material formation using UDP-[3H]-glucose as substrate incubated for 2 hrs in presence of GTP by radioactivity-based assay; assay type: microsomes, Microsome
How it was run: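 GS IC50 measured using Candida albicans MY1055 microsomal membrane fragments as the enzyme source.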

[31] = Dose normalized AUC in po dosed rat; assay type: ADME, organism-based; conditions: in vivo
[32] = Clearance in rhesus monkey; assay type: ADME, Macaca mulatta; conditions: in vivo
[33] = Clearance in dog; assay type: ADME, Canis lupus familiaris; conditions: in vivo
[34] = Dose normalized AUC in po dosed dog; assay type: ADME, organism-based, Canis lupus familiaris; conditions: in vivo
[35] = Oral bioavailability in mouse; assay type: ADME, organism-based; conditions: in vivo; how it was run: as §3

Row | Structure (SMILES) | Activity (Candida albicans [1]) [deltalog10CFU] | clearance [2] [mL/min/kg] | MST (Aspergillus fumigatus [3]) [days] | ED50 (Aspergillus fumigatus [4]) [mg/kg] | bioavailability [5] [%] | MIC (Candida albicans [6]) [µg/mL] | half-life [8] [h] | Activity (Candida albicans [9]) [deltalog10CFU] | survival at 3.125 mg/kg (Aspergillus fumigatus [11]) [%] | MIC (Candida albicans [12]) [µg/mL] | clearance [13] [mL/min/kg] | Activity (Candida albicans [14]) [deltalog10CFU] | MST (Aspergillus fumigatus [15]) [days] | half-life [16] [h] | ED90 (Aspergillus fumigatus [17]) [mg/kg] | minimal effective concentration (Aspergillus fumigatus [18]) [µg/mL] | MST (Aspergillus fumigatus [19]) [days] | Activity (Candida albicans [20]) [deltalog10CFU] | MST (Aspergillus fumigatus [21]) [days] | AUC/dose [23] [µM·kg·h/mg] | also measured
1 | CC(C)[C@@H](C)[C@@]1(C)CC[C@]2(C)[C@H]3CC[C@@H]4[C@@]5(COC[C@@]4(C)[C@@H](OC[C@](C)(N)C(C)C)[C@H](n4ncnc4-c4ccncc4)C5)C3=CC[C@@]2(C)[C@@H]1C(=O)O | -2.4 | 12 | 14.7 | 8.2 | 28 | < 0.03 | 4.9 | -4.5 | 30 | 0.5 | 17 | -2.9 | 12.4 | 3.9 | 31 | < 0.03 | 4.2 | -4.01 | 10.7 | 0.42 | half-life [7]: 9 h; AUC/dose [10]: 0.08 µM·kg·h/mg; bioavailability [22]: 21%; survival at 1.56 mg/kg (Aspergillus fumigatus [24]): 0%; survival at 6.25 mg/kg (Aspergillus fumigatus [25]): 40%; ED99 (Candida albicans [26]): 1.2 mg/kg; bioavailability [27]: 5%; half-life [28]: 6.1 h; survival at 12.5 mg/kg (Aspergillus fumigatus [29]): 60%; IC50 [30]: 0.002 µg/mL; AUC/dose [31]: 0.56 µM·kg·h/mg; clearance [32]: 14 mL/min/kg; clearance [33]: 6 mL/min/kg; AUC/dose [34]: 0.9 µM·kg·h/mg; bioavailability [35]: 31%
2 | CC(C)[C@@H](C)[C@@]1(C)CC[C@]2(C)[C@H]3CC[C@@H]4[C@@]5(COC[C@@]4(C)[C@@H](OCC4(N)CCOCC4)[C@H](n4ncnc4-c4ccncc4)C5)C3=CC[C@@]2(C)[C@@H]1C(=O)O | -1.4 | 20 | 14.6 | 11 | 30 | < 0.03 | 2.1 | -3.9 | 10 | 0.25 | 18 | -3.1 | 12.5 | 1.9 | 26 | < 0.03 | 4.1 | -4 | 7.3 | 0.18 | survival at 1.56 mg/kg (Aspergillus fumigatus [24]): 0%; survival at 6.25 mg/kg (Aspergillus fumigatus [25]): 40%; ED99 (Candida albicans [26]): 3.8 mg/kg; survival at 12.5 mg/kg (Aspergillus fumigatus [29]): 60%; IC50 [30]: 0.002 µg/mL; AUC/dose [31]: 0.34 µM·kg·h/mg; bioavailability [35]: 13%
